Calls of active or inactive are those of the source. No cut-off for these calls is given here.

Assay [1] concerns the target T1, P2Y purinoceptor 2 (Homo sapiens, UniProt P41231). Briefly: Agonist activity at P2Y2 receptor expressed in human 1321 cells by calcium mobilization assay. The format is functional, cell-based.
A further assay concerns the target P2Y purinoceptor 6 (Homo sapiens, UniProt Q15077). The assay can be described thus: Agonist activity at P2Y6 receptor expressed in human 1321 cells at 100 uM by calcium mobilization assay. The format is functional, cell-based. A digest of the protocol: (§1)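 1321N1 human astrocytoma cells expressing the recombinant receptor were loaded with Fluo-3 AM (2.5 µM final) for 60 min at 25 °C. Assay buffer: KCl 10, NaCl 118, CaCl2 2.5, MgCl2 1, HEPES 20, glucose 10 mM, pH 7.4. Cells were washed and then stimulated with compound. Intracellular calcium was read as the change in fluorescence (FLIPR). Values are EC50 in µM. SR means 5–20% of maximal response at the top concentration, usually 100 µM. NR means no response.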

Another assay has as its target P2Y purinoceptor 1 (Homo sapiens, UniProt P47900). The assay can be described thus: Agonist activity at human recombinant P2Y1 receptor expressed in human 1321 cells at 100 uM by calcium mobilization assay. The format is functional, cell-based. Summed up:
as §1

Assay [2] concerns the target P2Y purinoceptor 12 (Homo sapiens) (UniProt Q9H244). Briefly: Antagonist activity at P2Y12 receptor assessed as inhibition of ADP-induced human platelet aggregation by washed platelet assay at 100 uM. It is filed as functional. Summed up:
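Blood from healthy volunteers was anticoagulated with ACD and spun at 180g for 15 min to give PRP. Platelets were washed three times in HEPES-buffered saline, pH 7.4, with 0.2% BSA and 5 µM PGI2, then resuspended with 0.25 U/mL apyrase. The suspension held 1 mg/mL fibrinogen at 37 °C, stirred at 1000 rpm. Compound (usually 1 nM–100 µM) was added for 2 min, then ADP at EC90 (usually 1–10 µM). Optical aggregation was recorded for 8 min. IC50 came from a four-parameter logistic fit.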

For assay [3], the target named is T1, P2Y purinoceptor 2. The assay can be described thus: Agonist activity at P2Y2 receptor expressed in human 1321 cells at 100 uM by calcium mobilization assay. The format is functional, cell-based. A digest of the protocol: as §1

P2Y purinoceptor 12 (Homo sapiens), sequence (Q9H244 whole entry): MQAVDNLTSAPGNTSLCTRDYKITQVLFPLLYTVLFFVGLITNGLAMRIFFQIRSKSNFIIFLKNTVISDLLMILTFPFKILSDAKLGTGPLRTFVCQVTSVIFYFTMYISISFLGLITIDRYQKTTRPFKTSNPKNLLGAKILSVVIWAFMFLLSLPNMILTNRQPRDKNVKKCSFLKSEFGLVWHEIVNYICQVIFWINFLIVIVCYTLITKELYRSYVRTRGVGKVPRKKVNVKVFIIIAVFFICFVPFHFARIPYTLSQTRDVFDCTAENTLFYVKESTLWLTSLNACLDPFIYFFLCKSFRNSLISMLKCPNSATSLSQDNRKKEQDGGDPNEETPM
P2Y purinoceptor 1, sequence (P47900 whole entry): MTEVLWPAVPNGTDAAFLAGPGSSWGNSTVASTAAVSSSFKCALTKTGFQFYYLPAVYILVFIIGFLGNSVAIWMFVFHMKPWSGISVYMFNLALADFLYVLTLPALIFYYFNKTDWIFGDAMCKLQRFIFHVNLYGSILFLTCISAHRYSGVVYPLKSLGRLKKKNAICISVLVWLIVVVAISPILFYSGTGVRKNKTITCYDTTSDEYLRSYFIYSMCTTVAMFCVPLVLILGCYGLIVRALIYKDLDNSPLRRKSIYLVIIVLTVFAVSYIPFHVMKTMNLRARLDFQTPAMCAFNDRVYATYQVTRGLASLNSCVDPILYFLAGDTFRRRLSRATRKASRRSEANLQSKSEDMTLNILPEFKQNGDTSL
T1 sequence (P41231 whole entry): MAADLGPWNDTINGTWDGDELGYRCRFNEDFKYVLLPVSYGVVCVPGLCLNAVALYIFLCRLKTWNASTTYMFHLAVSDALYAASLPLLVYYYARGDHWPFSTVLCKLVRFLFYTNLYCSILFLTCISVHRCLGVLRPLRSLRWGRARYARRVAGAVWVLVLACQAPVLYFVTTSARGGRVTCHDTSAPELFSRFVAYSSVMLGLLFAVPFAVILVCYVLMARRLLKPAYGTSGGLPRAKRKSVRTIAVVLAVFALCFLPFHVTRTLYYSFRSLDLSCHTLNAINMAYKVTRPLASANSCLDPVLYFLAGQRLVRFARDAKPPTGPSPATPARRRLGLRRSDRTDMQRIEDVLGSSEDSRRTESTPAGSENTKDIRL
P2Y purinoceptor 6, sequence (Q15077 whole entry): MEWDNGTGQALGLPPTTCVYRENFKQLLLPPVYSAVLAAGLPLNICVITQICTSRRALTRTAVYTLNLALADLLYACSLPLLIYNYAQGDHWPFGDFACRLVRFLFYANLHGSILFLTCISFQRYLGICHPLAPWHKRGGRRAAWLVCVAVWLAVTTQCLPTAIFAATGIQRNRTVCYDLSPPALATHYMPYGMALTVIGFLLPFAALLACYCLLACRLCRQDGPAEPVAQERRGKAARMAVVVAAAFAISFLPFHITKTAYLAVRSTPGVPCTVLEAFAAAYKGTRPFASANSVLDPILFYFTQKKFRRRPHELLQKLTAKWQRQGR

Take `CCCCCCCC1O[C@@H]2[C@H](O1)[C@@H](COP(=O)(O)OP(=O)(O)OP(=O)(O)OP(=O)(O)OC[C@@H]1O[C@H](n3ccc(=O)[nH]c3=O)[C@@H](O)[C@H]1O)O[C@H]2n1ccc(=O)[nH]c1=O` (some centres not stated): the EC50 at P2Y purinoceptor 2 [1] was determined as 0.147 µM. In addition, the Activity on P2Y purinoceptor 6 is above 5%. In addition, the result on P2Y purinoceptor 1 was inactive.

As for `O=C(O[C@@H]1[C@H](OC(=O)c2ccccc2)[C@@H](n2ccc(=O)[nH]c2=O)O[C@H]1COP(=O)(O)OP(=O)(O)OP(=O)(O)OP(=O)(O)OC[C@H]1O[C@@H](n2ccc(=O)[nH]c2=O)[C@H](OC(=O)c2ccccc2)[C@@H]1OC(=O)c1ccccc1)c1ccccc1`, the inhibition in assay [2] is 52%. Also, the outcome on P2Y purinoceptor 6, on P2Y purinoceptor 2 [3] and on P2Y purinoceptor 1 was inactive.

On to `O=C(Nc1ccc(F)cc1)Nc1ccn([C@@H]2O[C@H](COP(=O)(O)OP(=O)(O)OP(=O)(O)OP(=O)(O)OC[C@@H]3O[C@H](n4ccc(=O)[nH]c4=O)[C@@H](O)[C@H]3O)[C@H]3O[C@@H](Cc4ccccc4)O[C@H]32)c(=O)n1`, for which the Activity at P2Y purinoceptor 2 [3] is above 5%. The result at P2Y purinoceptor 1 was inactive.

For `Nc1ncnc2c1ncn2[C@@H]1O[C@H](COP(=O)(O)OP(=O)(O)OP(=O)(O)O)[C@@H](O)[C@H]1O`, the inhibition in assay [2] was found to be 63%.

On to `Nc1ccn([C@@H]2O[C@H](COP(=O)(O)OP(=O)(O)OP(=O)(O)OP(=O)(O)OC[C@@H]3O[C@H](n4ccc(=O)[nH]c4=O)[C@H]4OC(Cc5ccccc5)O[C@H]43)[C@H]3OC(Cc4ccccc4)O[C@H]32)c(=O)n1` (some centres not stated), for which the outcome on P2Y purinoceptor 6, on P2Y purinoceptor 2 [3] and on P2Y purinoceptor 1 was inactive.

As for `O=c1ccn([C@@H]2O[C@H](COP(=O)(O)OP(=O)(O)OP(=O)(O)OP(=O)(O)OC[C@@H]3O[C@H](n4ccc(=O)[nH]c4=O)[C@@H](O)[C@H]3O)[C@@H]3OC(Cc4ccccc4)O[C@H]32)c(=O)[nH]1` (some centres not stated), the EC50 on P2Y purinoceptor 2 [1] worked out at 0.094 µM. Moreover, the Activity on P2Y purinoceptor 6 was above 5%. Besides, the outcome on P2Y purinoceptor 1 was inactive.

For the molecule `O=C(Nc1ccc(F)cc1)Nc1ccn([C@@H]2O[C@H](COP(=O)(O)O)C(O)C2O)c(=O)n1` (single isomer, unassigned), in assay [2], the result was inactive.

In the case of `Nc1ncnc2c1ncn2[C@@H]1O[C@H](COP(=O)(O)OP(=O)(O)OP(=O)(O)OP(=O)(O)OC[C@@H]2O[C@H](n3cnc4c(N)ncnc43)[C@@H](O)[C@H]2O)[C@H]2OC(Cc3ccccc3)O[C@H]21` (some centres not stated), the 50% effective concentration (EC50) at P2Y purinoceptor 2 [1] was 0.052 µM. In addition, the outcome on P2Y purinoceptor 6 and at P2Y purinoceptor 1 was inactive.

As for `Nc1ccn([C@@H]2O[C@H](COP(=O)(O)O)[C@H]3O[C@@H](Cc4ccccc4)O[C@H]32)c(=O)n1`, the result (in assay [2]; at P2Y purinoceptor 6; on P2Y purinoceptor 2 [3]; at P2Y purinoceptor 1) was inactive.

`O=c1ccn([C@@H]2O[C@H](COP(=O)(O)OP(=O)(O)OP(=O)(O)OP(=O)(O)OC[C@@H]3O[C@H](n4ccc(=O)[nH]c4=O)[C@H]4OC(c5ccccc5)O[C@H]43)[C@H]3OC(c4ccccc4)O[C@H]32)c(=O)[nH]1` (some centres not stated): the EC50 on P2Y purinoceptor 2 [1] was 3.07 µM. Moreover, the result on P2Y purinoceptor 6 and on P2Y purinoceptor 1 was inactive.

As to `O=c1ccn([C@@H]2O[C@H](COP(=O)(O)OP(=O)(O)OP(=O)(O)OC[C@@H]3O[C@H](n4ccc(=O)[nH]c4=O)[C@H]4OC(Cc5ccccc5)O[C@H]43)[C@H]3OC(Cc4ccccc4)O[C@H]32)c(=O)[nH]1` (some centres not stated), the outcome on P2Y purinoceptor 6, on P2Y purinoceptor 2 [3] and on P2Y purinoceptor 1 was inactive.

`O=C(Nc1ccc(F)cc1)Nc1ccn([C@@H]2O[C@H](COP(=O)(O)OP(=O)(O)OP(=O)(O)OP(=O)(O)OC[C@@H]3O[C@H](n4ccc(=O)[nH]c4=O)[C@@H](O)[C@H]3O)[C@@H](O)[C@H]2O)c(=O)n1`: in assay [2], the outcome was inactive. Further, on P2Y purinoceptor 2 [1], the EC50 was 2.42 µM. The Activity at P2Y purinoceptor 1 is above 5%.

Regarding `O=C(Nc1ccc(F)cc1)Nc1ccn([C@@H]2O[C@H](COP(=O)(O)OP(=O)(O)OP(=O)(O)OP(=O)(O)OC[C@@H]3O[C@H](n4ccc(=O)[nH]c4=O)[C@H]4O[C@@H](Cc5ccccc5)O[C@H]43)[C@H]3O[C@@H](Cc4ccccc4)O[C@H]32)c(=O)n1`, the result on P2Y purinoceptor 6, on P2Y purinoceptor 2 [3] and on P2Y purinoceptor 1 was inactive.

In the case of `O=c1ccn([C@@H]2O[C@H](COP(=O)(O)OP(=O)(O)OP(=O)(O)OP(=O)(O)OC[C@@H]3O[C@H](n4ccc(=O)[nH]c4=O)[C@@H](O)[C@H]3O)[C@H]3OC(/C=C/c4ccccc4)O[C@H]32)c(=O)[nH]1` (stereo in doubt; 24), at P2Y purinoceptor 2 [1], the EC50 came out at 0.155 µM. Further, the result at P2Y purinoceptor 1 was inactive.

Take `CCCC1O[C@@H]2[C@@H](O1)[C@@H](COP(=O)(O)OP(=O)(O)OP(=O)(O)OP(=O)(O)OC[C@@H]1O[C@H](n3ccc(=O)[nH]c3=O)[C@H]3OC(CCC)O[C@H]31)O[C@H]2n1ccc(=O)[nH]c1=O` (some centres not stated): in assay [2], the inhibition amounted to 60%. Besides, the Activity at P2Y purinoceptor 6 and on P2Y purinoceptor 2 [3] was above 5% throughout. In addition, the outcome on P2Y purinoceptor 1 was inactive.

In the case of `O=c1ccn([C@@H]2O[C@H](COP(=O)(O)OP(=O)(O)OP(=O)(O)OP(=O)(O)OC[C@@H]3O[C@H](n4ccc(=O)[nH]c4=O)[C@H]4OC(/C=C/c5ccccc5)O[C@H]43)[C@H]3OC(/C=C/c4ccccc4)O[C@H]32)c(=O)[nH]1` (stereo in doubt; 25), the Activity on P2Y purinoceptor 6 was above 5%. Further, the result at P2Y purinoceptor 2 [3] and at P2Y purinoceptor 1 was inactive.

As for `CNc1ccccc1C(=O)O[C@H]1[C@@H](O)[C@H](n2ccc(=O)[nH]c2=O)O[C@@H]1COP(=O)(O)OP(=O)(O)OP(=O)(O)OP(=O)(O)OC[C@@H]1O[C@H](n2ccc(=O)[nH]c2=O)[C@@H](OC(=O)c2ccccc2NC)[C@H]1O`, the half-maximal effective concentration (EC50) on P2Y purinoceptor 2 [1] worked out at 5.47 µM. Besides, the Activity on P2Y purinoceptor 6 was above 5%. Besides, on P2Y purinoceptor 1, the result was inactive.

Consider `O=c1ccn([C@@H]2O[C@H](COP(=O)(O)OP(=O)(O)OP(=O)(O)OP(=O)(O)OC[C@@H]3O[C@H](n4ccc(=O)[nH]c4=O)[C@@H](O)[C@H]3O)[C@@H]3OC(c4ccccc4)O[C@H]32)c(=O)[nH]1` (some centres not stated), for which the EC50 at P2Y purinoceptor 2 [1] was determined as 0.192 µM. On P2Y purinoceptor 6, the Activity was above 5%. For the same molecule, at P2Y purinoceptor 1, the result was inactive.

For the molecule `O=C(Nc1ccc(F)cc1)Nc1ccn([C@@H]2O[C@H](COP(=O)(O)O)[C@H]3O[C@@H](Cc4ccccc4)O[C@H]32)c(=O)n1`, the result at P2Y purinoceptor 6, at P2Y purinoceptor 2 [3] and at P2Y purinoceptor 1 was inactive.

Regarding `O=c1ccn([C@@H]2O[C@H](COP(=O)(O)OP(=O)(O)OP(=O)(O)OP(=O)(O)OC[C@@H]3O[C@H](n4ccc(=O)[nH]c4=O)[C@@H](O)[C@H]3O)[C@H]3OC(C#Cc4ccccc4)O[C@H]32)c(=O)[nH]1` (stereo in doubt; 26), the EC50 on P2Y purinoceptor 2 [1] is 0.068 µM. Moreover, the outcome on P2Y purinoceptor 1 was inactive.

On to `CCCCCCCC1O[C@@H]2[C@H](O1)[C@@H](COP(=O)(O)OP(=O)(O)OP(=O)(O)OP(=O)(O)OC[C@@H]1O[C@H](n3ccc(=O)[nH]c3=O)[C@H]3OC(CCCCCCC)O[C@H]31)O[C@H]2n1ccc(=O)[nH]c1=O` (some centres not stated), for which the outcome on P2Y purinoceptor 6 and at P2Y purinoceptor 1 was inactive.

As for `O=C(Nc1ccccc1)Nc1ncnc2c1ncn2[C@@H]1O[C@H](COP(=O)(O)OP(=O)(O)O)[C@H]2O[C@@H](Cc3ccccc3)O[C@H]21`, at P2Y purinoceptor 2 [1], the EC50 amounted to 13.9 µM. Also, the Activity on P2Y purinoceptor 6 and at P2Y purinoceptor 1 was above 5% throughout.

`O=C(Nc1ccc(F)cc1)Nc1ccn([C@@H]2O[C@H](COP(=O)(O)OP(=O)(O)OP(=O)(O)OP(=O)(O)OC[C@@H]3O[C@H](n4ccc(=O)[nH]c4=O)[C@H]4O[C@@H](Cc5ccccc5)O[C@H]43)[C@@H](O)[C@H]2O)c(=O)n1`: the result at P2Y purinoceptor 2 [3] and at P2Y purinoceptor 1 was inactive.

On to `Nc1ccn([C@@H]2O[C@H](COP(=O)(O)OP(=O)(O)OP(=O)(O)OP(=O)(O)OC[C@@H]3O[C@H](n4ccc(=O)[nH]c4=O)[C@H]4OC(Cc5ccccc5)O[C@H]43)[C@@H](O)[C@H]2O)c(=O)n1` (some centres not stated), for which, in assay [2], the inhibition worked out at 46%. For the same molecule, the result at P2Y purinoceptor 6, on P2Y purinoceptor 2 [3] and on P2Y purinoceptor 1 was inactive.

For the molecule `Nc1ncnc2c1ncn2[C@@H]1O[C@H](COP(=O)(O)OP(=O)(O)OP(=O)(O)OP(=O)(O)OC[C@@H]2O[C@H](n3cnc4c(N)ncnc43)[C@H]3OC(Cc4ccccc4)O[C@H]32)[C@H]2OC(Cc3ccccc3)O[C@H]21` (some centres not stated), the outcome on P2Y purinoceptor 6 and on P2Y purinoceptor 1 was inactive. In addition, on P2Y purinoceptor 2 [3], the Activity was above 5%.

Regarding `O=C(Nc1ccccc1)Nc1ncnc2c1ncn2[C@@H]1O[C@H](COP(=O)(O)OP(=O)(O)OP(=O)(O)OP(=O)(O)OC[C@@H]2O[C@H](n3cnc4c(NC(=O)Nc5ccccc5)ncnc43)[C@H]3O[C@@H](Cc4ccccc4)O[C@H]32)[C@H]2O[C@@H](Cc3ccccc3)O[C@H]21`, the outcome on P2Y purinoceptor 2 [3] and at P2Y purinoceptor 1 was inactive.
